The source made the active and inactive calls.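 How the source made its calls: active means compounds whose fitted curve reaches a 35% growth drop at up to twice the top tested dose; inconclusive means flat curve with a 30 to 70% growth drop, or poor fit; inactive means opposite effect, flat curve, or crossing beyond the limit.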

For the first test, the system named is P. aeruginosa PAK mexAB-oprM, EDDHA, OD600 growth, 28 h. Description: efflux-deficient P. aeruginosa PAK growth delay, dose response, whole organism, PAK mexAB-OprM mutant, OD600, EDDHA, dry powder, set 3 (AID 624072).
Conditions: not given
In a few lines: (§1)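 Buffer or medium: succinate M9 plus 2 µM EDDHA. Test system: P. aeruginosa PAK ΔmexAB-oprM. Times: 28 h at 30 °C.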
For the molecule `CCCCC(c1ccc(Cl)cc1)c1nn[nH]n1` (stereo not given), the AC35 was 97.2 µM.
On the same count and under the same terms, then `N#CC(c1cccc(C(F)(F)F)n1)c1ccc(Cl)cc1F` (stereo not given), with 4.24 µM; and `N#CC(c1ccc(Cl)cc1)c1ccc(Cl)cn1` (stereo not given), with 9.77 µM.
For `COCCC(C#N)c1ccc(F)cc1` (stereo not given), the AC35 was 98.3 µM.
As to `N#CC(c1ccc(Cl)cc1)c1cccc(C(F)(F)F)n1` (stereo not given), the AC35 was 3.92 µM.
The same measure, in the same setting: under `N#CC(c1ccc(F)cc1)c1cccc(C(F)(F)F)n1` (stereo not given) stands 3 µM; under `N#CC(c1cccc(Cl)n1)c1ccc(Cl)cc1F` (stereo not given), 6.02 µM; under `N#CC(c1ccc(Cl)cc1)c1ncccc1Cl` (stereo not given), 6.94 µM.
The same measure, in the same setting: under `N#CC(c1ccc(Cl)cc1)c1cccc(Cl)n1` (stereo not given) stands 5.35 µM.

Test system in a further test: not listed separately
Described as above. To be noted: P. aeruginosa PAK mexAB-oprM, EDDHA, OD600 growth, 28 h; at 100 µM (top of the series). In a few lines:
as §1
Take `COCCNC(C#N)c1ccc(Cl)cc1` (stereo not given): the activity change, negative = growth inhibition is -9.68% (inactive).

These data come from PubChem BioAssay AID624072 (Broad Institute, 2012).
